Activity calls are given as the source filed them. The rule behind the calls is not given here.
Assays:
[1] = target: Muscarinic acetylcholine receptor M3 (Cavia porcellus) (UniProt Q8VH26); test: Agonist activity at muscarinic M3 receptor in guinea-pig ileum; type: functional, tissue-based
How it was run: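 Isolated tissues in an organ bath were washed for 30 min, then a cumulative dose–response curve to the compound was built. Contractions were recorded isometrically by force transducer and expressed as % of the maximal control-curve response. Parallel untreated tissues checked sensitivity drift. Values are means ± SEM of four to six independent experiments.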

[2] = target: T1, Muscarinic acetylcholine receptor M1 (Homo sapiens) (UniProt P11229); settings: Oryctolagus cuniculus; Vas deferens
T1 sequence (whole entry): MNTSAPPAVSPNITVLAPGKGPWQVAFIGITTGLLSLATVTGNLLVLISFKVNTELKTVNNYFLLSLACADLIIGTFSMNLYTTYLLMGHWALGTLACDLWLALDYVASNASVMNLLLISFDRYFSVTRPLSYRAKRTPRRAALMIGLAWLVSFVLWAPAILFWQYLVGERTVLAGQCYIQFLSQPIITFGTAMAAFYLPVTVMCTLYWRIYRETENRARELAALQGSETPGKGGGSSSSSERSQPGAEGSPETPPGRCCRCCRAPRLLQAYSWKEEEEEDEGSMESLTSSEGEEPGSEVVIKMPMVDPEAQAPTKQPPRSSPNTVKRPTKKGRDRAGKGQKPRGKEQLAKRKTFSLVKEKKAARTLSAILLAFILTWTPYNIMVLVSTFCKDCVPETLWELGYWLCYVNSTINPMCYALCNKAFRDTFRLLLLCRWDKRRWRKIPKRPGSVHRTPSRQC

[3] = target: T2, Muscarinic acetylcholine receptor M4 (Homo sapiens, UniProt P08173); test: Agonist activity at human muscarinic M4 receptor expressed in CHO cells; type: functional, cell-based
T2 sequence (P08173 whole entry): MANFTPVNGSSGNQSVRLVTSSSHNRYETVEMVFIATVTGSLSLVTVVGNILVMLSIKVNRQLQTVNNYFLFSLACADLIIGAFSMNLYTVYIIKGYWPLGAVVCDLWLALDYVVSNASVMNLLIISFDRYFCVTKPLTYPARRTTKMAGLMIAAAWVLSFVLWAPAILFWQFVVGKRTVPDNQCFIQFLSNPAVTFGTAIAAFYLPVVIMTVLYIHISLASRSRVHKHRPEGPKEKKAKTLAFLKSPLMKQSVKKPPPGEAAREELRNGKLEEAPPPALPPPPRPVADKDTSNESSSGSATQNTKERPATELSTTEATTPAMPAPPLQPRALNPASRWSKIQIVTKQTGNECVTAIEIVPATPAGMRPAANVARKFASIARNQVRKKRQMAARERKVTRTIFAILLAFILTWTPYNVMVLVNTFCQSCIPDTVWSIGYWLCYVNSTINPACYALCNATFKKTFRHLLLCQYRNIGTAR

[4] = target: T3, Muscarinic acetylcholine receptor M5 (Homo sapiens) (UniProt P08912); test: Agonist activity at human muscarinic M5 receptor expressed in CHO cells; type: functional, cell-based
T3 sequence (whole entry): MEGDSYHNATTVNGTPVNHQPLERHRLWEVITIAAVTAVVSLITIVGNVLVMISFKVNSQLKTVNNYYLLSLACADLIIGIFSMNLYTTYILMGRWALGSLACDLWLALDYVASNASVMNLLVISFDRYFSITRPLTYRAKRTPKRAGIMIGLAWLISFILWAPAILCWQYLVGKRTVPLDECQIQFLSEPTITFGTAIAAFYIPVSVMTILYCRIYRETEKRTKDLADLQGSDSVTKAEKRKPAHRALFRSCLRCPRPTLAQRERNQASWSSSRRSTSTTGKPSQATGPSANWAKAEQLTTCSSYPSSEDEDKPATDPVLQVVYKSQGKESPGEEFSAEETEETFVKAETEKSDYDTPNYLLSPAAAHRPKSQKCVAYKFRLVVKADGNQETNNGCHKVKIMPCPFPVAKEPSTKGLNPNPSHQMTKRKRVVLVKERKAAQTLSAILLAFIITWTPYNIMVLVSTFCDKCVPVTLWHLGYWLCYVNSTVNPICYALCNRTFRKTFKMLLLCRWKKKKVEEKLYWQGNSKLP

[5] = target: T1, Muscarinic acetylcholine receptor M1 (Homo sapiens); test: Antagonist activity at muscarinic M1 receptor in rabbit stimulated vas deferens at 10 uM; type: functional, tissue-based; settings: Oryctolagus cuniculus, target entry is the homologue from another species
[6] = system: Muscarinic acetylcholine receptor M4 (Cavia porcellus); test: Intrinsic activity at muscarinic M4 receptor in guinea-pig lung strips assessed as ratio of agonist activity to activity of McN-A-343
[7] = system: Muscarinic acetylcholine receptor M2 (Cavia porcellus); test: Agonist activity at muscarinic M2 receptor in guinea-pig stimulated left atria
[8] = system: Muscarinic acetylcholine receptor M2 (Cavia porcellus); test: Intrinsic activity at muscarinic M2 receptor in guinea-pig stimulated left atria assessed as ratio of agonist activity to activity of arecaidine propargyl ester
[9] = target: Muscarinic acetylcholine receptor M3 (Cavia porcellus) (UniProt Q8VH26); test: Intrinsic activity at muscarinic M3 receptor in guinea-pig ileum assessed as ratio of agonist activity to activity of […]; type: functional, tissue-based
[10] = system: Muscarinic acetylcholine receptor M4 (Cavia porcellus); test: Agonist muscarinic M4 receptor in guinea-pig lung strips
[11] = target: T4, Muscarinic acetylcholine receptor M2 (Homo sapiens) (UniProt P08172); test: Antagonist activity at muscarinic M2 receptor in guinea-pig stimulated left atria at 10 uM; type: functional; settings: Cavia porcellus, target entry is the homologue from another species
T4 sequence (whole entry): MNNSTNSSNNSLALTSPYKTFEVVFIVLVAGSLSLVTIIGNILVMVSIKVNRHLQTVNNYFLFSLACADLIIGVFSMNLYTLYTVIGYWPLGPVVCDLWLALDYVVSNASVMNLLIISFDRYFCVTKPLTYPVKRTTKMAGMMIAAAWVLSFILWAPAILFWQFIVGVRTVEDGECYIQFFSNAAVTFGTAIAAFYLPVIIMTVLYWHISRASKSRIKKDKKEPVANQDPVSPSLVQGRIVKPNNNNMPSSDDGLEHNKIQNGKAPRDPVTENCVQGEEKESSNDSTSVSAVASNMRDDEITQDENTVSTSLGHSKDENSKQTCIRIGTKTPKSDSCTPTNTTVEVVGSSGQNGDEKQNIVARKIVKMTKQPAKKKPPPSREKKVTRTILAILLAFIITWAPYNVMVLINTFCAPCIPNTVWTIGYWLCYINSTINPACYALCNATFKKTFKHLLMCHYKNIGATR

Sequence of Muscarinic acetylcholine receptor M3 (Cavia porcellus) (Q8VH26 1-587): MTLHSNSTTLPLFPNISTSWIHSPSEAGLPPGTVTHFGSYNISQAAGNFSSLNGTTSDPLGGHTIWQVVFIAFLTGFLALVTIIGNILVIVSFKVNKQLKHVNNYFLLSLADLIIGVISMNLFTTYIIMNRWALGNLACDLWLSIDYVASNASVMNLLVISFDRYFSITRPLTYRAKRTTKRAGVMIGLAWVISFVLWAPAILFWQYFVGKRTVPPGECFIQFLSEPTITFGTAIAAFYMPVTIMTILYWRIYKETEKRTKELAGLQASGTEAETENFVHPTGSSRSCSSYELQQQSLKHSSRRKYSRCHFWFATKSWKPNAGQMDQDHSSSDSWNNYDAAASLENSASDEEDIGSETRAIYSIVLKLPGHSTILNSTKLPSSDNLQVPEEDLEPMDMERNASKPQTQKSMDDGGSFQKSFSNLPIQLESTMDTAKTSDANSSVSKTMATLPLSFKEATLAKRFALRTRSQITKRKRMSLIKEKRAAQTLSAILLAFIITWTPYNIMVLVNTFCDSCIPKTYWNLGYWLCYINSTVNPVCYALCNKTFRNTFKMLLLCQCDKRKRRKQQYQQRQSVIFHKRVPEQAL

Structure (SMILES): CC1OC(C[N+](C)(C)C)CS1 (racemic)
- pD2 [1]: 7.75
- pD2 [2]: 6.81

Structure (SMILES): CC1COCC(C[N+](C)(C)C)O1 (racemic; form 2)
- EC50 [3]: 282 µM

Structure (SMILES): C[C@@H]1COC[C@H](C[N+](C)(C)C)O1
- Activity [4]: inactive
- pD2 [1]: 6.53
- pKb [5]: < 5
- EC50 [3]: 25.1 µM

Structure (SMILES): C[C@H]1OC[C@@H](C[N+](C)(C)C)O1 (relative stereo)
- pD2 [1]: 7.69

Structure (SMILES): C[C@H]1COC[C@H](C[N+](C)(C)C)O1
- pD2 [1]: 6.02
- pD2 [2]: 5.08

Structure (SMILES): C[C@H]1OC[C@H](C[N+](C)(C)C)O1 (relative stereo)
- pD2 [1]: 7.47

Structure (SMILES): C[C@H]1COC[C@@H](C[N+](C)(C)C)O1
- pD2 [1]: 7.65
- pD2 [2]: 6.78
- EC50 [3]: 2.82 µM

Structure (SMILES): C[C@H]1O[C@@H](C[N+](C)(C)C)CS1
- pD2 [1]: 5.82

Structure (SMILES): CC1COCC(C[N+](C)(C)C)O1 (racemic; form 1) [listing 1 of 2 here]
- pD2 [1]: 7.34
- pD2 [2]: 5.65

Structure (SMILES): C[C@H]1OCC[C@@H](C[N+](C)(C)C)O1
- Intrinsic activity [6]: 1
- pD2 [7]: 5.24
- pD2 [1]: 5.73
- Intrinsic activity [8]: 1
- Intrinsic activity [9]: 1
- pKb [5]: > 5
- pD2 [10]: 6.41

Structure (SMILES): C[C@@H]1O[C@H](C[N+](C)(C)C)CS1
- pD2 [1]: 8.06

Structure (SMILES): C[C@H]1CSC[C@H](C[N+](C)(C)C)O1 (relative stereo)
- pD2 [1]: 5.21
- Intrinsic activity [9]: 1
- pKb [11]: < 5
- pKb [5]: < 5

Structure (SMILES): CC1COCC(C[N+](C)(C)C)O1 (racemic; form 1) [listing 2 of 2 here]
- EC50 [3]: 2.51 µM

Structure (SMILES): C[C@H]1CSC[C@@H](C[N+](C)(C)C)O1 (relative stereo)
- pD2 [7]: 6.26
- pD2 [1]: 6.46
- Intrinsic activity [8]: 1
- pD2 [2]: 4.46
- Intrinsic activity [9]: 1

From ChEMBL document CHEMBL1144548, “Dioxane and oxathiane nuclei: suitable substructures for muscarinic agonists” (Bioorg Med Chem, 2007)
